Measurements pooled from the literature.
Lines come from different studies, so protocols differ.
Cell line: HCT-116
Observed: cell growth or viability

SMILES | method | time | IC50
N.N.[Cl][Pt][Cl] | – | 48 h | 16300 nM
CC1=C(O)C(=O)C=C2C1=CC=C1[C@@]2(C)CC[C@@]2(C)[C@@H]3C[C@](C)(C(=O)OCCCn4cc(C=O)c5ccccc54)CC[C@]3(C)CC[C@]12C | MTT | 48 h | 570 nM
O=c1ccc2cc3ccoc3cc2o1 | WST-1 | 48 h | 26100 nM
COc1ccc2c(c1)[nH]c1c(C)nccc12 | MTT | 72 h | 25100 nM
COc1ccc2[nH]cc(CCNc3nccc(Nc4cccc5c4ccn5C)n3)c2c1 | fluorescence | 72 h | 9.2 nM
CN[C@@H]1C[C@H]2O[C@@](C)([C@@H]1OC)n1c3ccccc3c3c4c(c5c6ccccc6n2c5c31)C(=O)NC4 | MTT | – | 15 nM
COc1cc2c3c(n(CCCN4CCOCC4)c(=O)c2cc1OC)-c1cc2c(cc1C3=O)OCO2 | – | 72 h | 0.618 µg/mL
CC[C@@]1(OC(=O)Cc2c(C)n(C(=O)c3ccc(Cl)cc3)c3ccc(OC)cc23)C(=O)OCc2c1cc1n(c2=O)Cc2cc3cc4c(cc3nc2-1)OCO4 | MTT | – | 46 nM
CSC(=NNC(=O)c1ccc(O)cc1)SC | MTT | 5 days | > 100000 nM
CC[C@@]1(OC(=O)[C@@H](N)C(C)C)C(=O)OCc2c1cc1n(c2=O)Cc2cc3cc4c(cc3nc2-1)OCO4 | MTT | – | 46 nM
CSC(=NNC(=O)c1ccc(Cl)c(Cl)c1)SC | MTT | 5 days | 28000 nM
CC[C@@]1(OC(=O)[C@@H](N)CCCCN)C(=O)OCc2c1cc1n(c2=O)Cc2cc3cc4c(cc3nc2-1)OCO4 | MTT | – | 28 nM
N.N.[Cl][Pt][Cl] | MTS | 72 h | 41700 nM
CC[C@@]1(O)C(=O)OCc2c1cc1n(c2=O)Cc2cc3cc4c(cc3nc2-1)OCO4 | MTT | 72 h | 14 nM
CC1=C(O)C(=O)C=C2C1=CC=C1[C@@]2(C)CC[C@@]2(C)[C@@H]3C[C@](C)(C(=O)O)CC[C@]3(C)CC[C@]12C | MTT | 48 h | 430 nM
CC[C@@]1(OC(=O)[C@@H](N)CCSC)C(=O)OCc2c1cc1n(c2=O)Cc2cc3cc4c(cc3nc2-1)OCO4 | MTT | – | 56 nM
N.N.[Cl][Pt][Cl] | SRB | – | 5300 nM
CCC1(OC(=O)C(C)c2ccc3cc(OC)ccc3c2)C(=O)OCc2c1cc1n(c2=O)Cc2cc3cc4c(cc3nc2-1)OCO4 (stereo not shown) | MTT | – | 2340 nM
O=c1ccc2ccc3occc3c2o1 | WST-1 | 48 h | 8700 nM
